Assay results: ChEMBL document CHEMBL1123921, “Quinolonecarboxylic acids. 2. Synthesis and antibacterial evaluation of 7-oxo-2,3-dihydro-7H-pyrido[1,2,3-de][1,4]benzothiazine-6-carboxylic acids” (J Med Chem, 1987)
Values after ≈ are worked out from the molar mass of the structure shown.

How the values were obtained:
[1] = system: Rattus norvegicus; assay: Volume of distribution at a dose of 10 mg/kg, intraperitoneal route in rat suspended in carboxymethyl cellulose (CMC); type: ADME, organism-based; set-up: dose 10 mg/kg, route intraperitoneal; conditions: in vivo, ip
Method in brief: (§1)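 Fasted male Wistar rats (180–230 g) given the drug ip in carboxymethyl cellulose. Plasma and urine extracted with CHCl₃ from citrate buffer pH 6.2 with internal standard. Analysis by reverse-phase C-18 HPLC, 0.1% AcOH/MeOH gradient, 245 nm UV. Urinary clearance and total clearance derived as pharmacokinetic parameters.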

[2] = Time taken for peak plasma concentration at a dose of 200 mg/kg, oral route in human; type: ADME, organism-based; set-up: dose 200 mg/kg, route oral
Method in brief: (§2)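 Four healthy volunteers of both sexes took oral capsules (100 mg units) at three dose levels. Venous blood drawn into heparinized tubes and plasma obtained by low-speed centrifugation. Urine collected. Unchanged drug in plasma and urine determined by C-18 HPLC after CHCl₃ extraction, with UV detection at 245 nm.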

[3] = Lethal dose after single iv administration to rat was determined; type: toxicity, organism-based; conditions: in vivo
Method in brief: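 Male Wistar rats (130-150 g) were given single intravenous doses at no fewer than three levels. Deaths were counted over 14 days, and LD50 was calculated by the Litchfield and Wilcoxon method.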

[4] = Half life period was determined for the compound at 10 mg/kg concentration, intraperitoneal route; conditions: in vivo, ip
[5] = Ratio of urinary excretion after os administration to ip administration; type: ADME, organism-based, Urine; conditions: in vivo
Method in brief: (§3)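 Fasted male Wistar rats (180–230 g), drug suspended in carboxymethyl cellulose, given orally or ip. Plasma (heparinized) and urine from metabolic cages were sampled at various times. The unchanged drug was measured by HPLC after CHCl3 extraction at pH 6.2 with an internal standard, on a C-18 column with an AcOH/MeOH gradient and UV detection at 245 nm. Interassay and intraassay variability was about 10%.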

[6] = Plasma levels determined 1 hr after peroral dose of 50 mg/kg; conditions: po
[7] = Ratio of tissue (heart) levels to plasma levels after 15 hr of treatment; type: ADME
Method in brief: (§4)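 Male Wistar rats received 50 mg/kg po and were killed at 1 and 15 h. Tissue homogenates and plasma extracted with CHCl₃ after adding internal standard and pH 6.2 citrate buffer. Drug quantified by C-18 HPLC with UV at 245 nm. Tissue level divided by plasma level.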

[8] = Urinary clearance was determined in rat at 25 mg/kg os dosage; type: ADME, organism-based; set-up: dose 25 mg/kg; conditions: urine, po, read-out: CL_renal (converted)
Method in brief: (§5)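 Fasted male Wistar rats (180–230 g) dosed orally, suspended in carboxymethyl cellulose. Plasma and urine assayed by HPLC: sample plus internal standard and citrate buffer (0.1 M, pH 6.2), extracted into CHCl₃, dried, redissolved in MeOH. Separation on C-18 with 0.1% AcOH/MeOH gradient, UV detection at 245 nm.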

[9] = Ratio of tissue (kidney) levels to plasma levels after 1 hr of treatment; type: ADME; method in brief: as §4
[10] = Peak plasma concentration at a dose of 20 mg/kg, oral route in dog(beagle) suspended in carboxymethyl cellulose (CMC); type: ADME, organism-based, Canis lupus familiaris; set-up: dose 20 mg/kg, route oral; conditions: read-out: Activity
Method in brief: (§6)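 Four male beagle dogs or two Macaca fascicularis monkeys dosed orally, suspended in carboxymethyl cellulose. Venous blood collected into heparinized tubes and plasma separated by low-speed centrifugation. Urine gathered in metabolic cages. Unchanged drug measured by C-18 HPLC (extraction, UV 245 nm).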

[11] = Urinary excretion for the compound was evaluated as percent dose excreted at 20 mg/kg oral dosage in dog (beagle);Range is between (8-10).; type: ADME, organism-based, Canis lupus familiaris; set-up: dose 20 mg/kg, route oral; conditions: urine; method in brief: as §6
[12] = Peak plasma concentration at a dose of 100 mg/kg, oral route in human; type: ADME, organism-based; set-up: dose 100 mg/kg, route oral; conditions: read-out: Activity; method in brief: as §2
[13] = Peak plasma concentration at a dose of 20 mg/kg, oral route in monkey (Macaca fascicularis) suspended in carboxymethyl cellulose (CMC);Range is between (5.5-6); type: ADME, organism-based; set-up: dose 20 mg/kg, route oral; conditions: cynomolgus monkey, read-out: Activity; method in brief: as §6
[14] = system: Staphylococcus aureus; assay: In vitro antibacterial activity against clinical isolates of Staphylococcus aureus 18773 (gram-positive) by agar dilution assay.; type: functional
Method in brief: (§7)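 Agar dilution on Isosensitest agar; compound incorporated by twofold serial dilution. Overnight broth cultures delivered by multipoint inoculator at 10⁵ CFU per point. Plates read after 18 h at 37 °C. MIC taken as the lowest concentration giving complete growth inhibition.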

[15] = Total clearance was determined in rat at 25 mg/kg intraperitoneal dosage; type: ADME, organism-based; set-up: dose 25 mg/kg, route intraperitoneal; conditions: in vivo, ip, read-out: Clearance (converted); method in brief: as §1
[16] = Half life period was determined for the compound at 400 mg/kg concentration, oral route in human; type: ADME, organism-based; set-up: dose 400 mg/kg, route oral; conditions: in vivo; method in brief: as §2
[17] = in vivo; conditions: heart, po, 50 mg/kg
[18] = Tissue levels determined 1 hr after peroral dose of 50 mg/kg in heart; conditions: po
[19] = Time taken for peak plasma concentration at a dose of 50 mg/kg, os route in rat suspended in carboxymethyl cellulose (CMC); type: ADME, organism-based; set-up: dose 50 mg/kg; conditions: po; method in brief: as §5
[20] = Ratio of tissue (liver) levels to plasma levels after 1 hr of treatment; type: ADME; method in brief: as §4
[21] = Half life period was determined for the compound at 100 mg/kg concentration, os route; conditions: in vivo, po
[22] = system: Rattus norvegicus; assay: Volume of distribution at a dose of 25 mg/kg, intraperitoneal route in rat suspended in carboxymethyl cellulose (CMC); type: ADME, organism-based; set-up: dose 25 mg/kg, route intraperitoneal; conditions: in vivo, ip; method in brief: as §1
[23] = system: Escherichia coli; assay: In vitro antibacterial activity against clinical isolates of Escherichia coli 15 (gram negative) by agar dilution assay.; type: functional; method in brief: as §7
[24] = system: Pseudomonas aeruginosa; assay: In vitro antibacterial activity against clinical isolates of Pseudomonas aeruginosa 2437 (gram negative) by agar dilution assay.; type: functional; method in brief: as §7
[25] = Ratio of AUC from os administration to AUC from ip administration at a dose of 25 mg/kg; type: ADME, organism-based; set-up: dose 25 mg/kg, route intraperitoneal; conditions: in vivo; method in brief: as §3

Compound: CN1CCN(c2c(F)cc3c(=O)c(C(=O)O)cn4c3c2SCC4)CC1 [RUFLOXACIN]
- Vd [1]: 3 L/kg
- Tmax [2]: 4 h
- LD50 [3]: 285 mg/kg
- half-life [4]: 9.9 h
- Ratio [5]: 0.91
- concentration at 1 h [6]: 10000 ng/mL
- Kp at 15 h [7]: 1.7
- CL renal [8]: 1.21 mL/min/kg
- Kp at 1 h [9]: 6
- Cmax [10]: 5700 ng/mL
- dose excreted [11]: 8%
- Cmax [12]: 1870 ng/mL
- Cmax [13]: 5500 ng/mL
- MIC [14]: 0.78 µg/mL (≈ 2.15 µM)
- CL/F [15]: 4.18 mL/min/kg
- half-life [16]: 32 h
- concentration at 15 h [17]: 5000 ng/mL
- concentration at 1 h [18]: 31000 ng/mL
- Tmax [19]: 1 h
- Kp at 1 h [20]: 8
- half-life [21]: 8.7 h
- Vd [22]: 3 L/kg
- MIC [23]: 0.78 µg/mL (≈ 2.15 µM)
- MIC [24]: 12.5 µg/mL (≈ 34.4 µM)
- Ratio [25]: 0.85
